Published values from different studies.
Each line is one published result; the experiments were not run side by side.
Target: Serine/threonine-protein kinase 25 (STK25, Homo sapiens, UniProt O00506)

SMILES | effect on | action | method | concentration | quantity | value
Cn1c2c(c3ccc(Cl)c(Cl)c31)C(C#N)C1(CCOCC1)NC2=O (centres unmarked) | thermal stability | – | DSF | 10 µM | ΔTm | 0.4 °C
CC(C)(O)[C@H]1CC[C@H](Nc2ccc3ncc(-c4cccc(C(F)(F)F)c4)n3n2)CC1 | enzyme activity | inhibitor | – | 1 µM | remaining activity | 87%
CO[C@@H](C)c1c(Nc2ccc([C@H](N(C)C(=O)C3CCS(=O)(=O)CC3)C(F)(F)F)cc2)cnc2cc(Cl)nn12 | cell-free assay | – | competition with immobilised ligand | 1 µM | remaining binding | 87%
CCN(CC)CCNC(=O)c1c(C)[nH]c(/C=C2\C(=O)Nc3ccc(F)cc32)c1C | cell-free assay | – | – | 0.5 µM | remaining signal | 76.1%
Cc1sc(C(=O)NC2COC2)cc1-n1cc(NC(=O)Nc2c(F)cccc2Cl)cn1 | enzyme activity | inhibitor | – | 10 µM | remaining activity | 70.5%
COc1cc(-c2cc(-c3ccc(N4CCNCC4)cc3)cnc2C)cc(OC)c1OC | enzyme activity | inhibitor | – | 1 µM | inhibition | 2%
CCOc1cc(-c2nncn2C)ccc1Nc1ncc2cc(C)nc(NCC(C)(C)C)c2n1 | enzyme activity | inhibitor | FRET | 1 µM | inhibition | < 15%
CCCCNc1ncc2c(-c3ccc(F)cc3)nn(C[C@H]3CC[C@H](N)CC3)c2n1 | target engagement in cells | inhibitor | chemoproteomics | 20 mM | inhibition | 5.7%
COc1cc2ncnc(Nc3ccc(Oc4ccccc4)c(C)c3C)c2cc1OC | enzyme activity | inhibitor | – | 1 µM | inhibition | 8%
C[C@@H]1CN(c2cc(-c3n[nH]c4ccc(OC5(C)CC5)cc34)ncn2)C[C@H](C)O1 | cell-free assay | – | competition with immobilised ligand | 0.1 µM | remaining binding | 100%
O=C(Nc1cnn(-c2csc(C(=O)NC3COC3)c2)c1)Nc1ccccc1Cl | enzyme activity | inhibitor | – | 5 µM | remaining activity | 106%
O=C(NCc1ncc(C(F)(F)F)cc1Cl)c1ccc2c(c1)C1(CCS(=O)(=O)CC1)[C@H](C1CC1)N2S(=O)(=O)c1ccc(F)cc1 | cell-free assay | – | competition with immobilised ligand | 1 µM | remaining binding | 100%
CC(C)(C)c1nc(-c2cccc(NS(=O)(=O)c3c(F)cccc3F)c2F)c(-c2ccnc(N)n2)s1 | enzyme activity | inhibitor | radiometric | 1 µM | remaining activity | 51%
CS(=O)(=O)N1CCCC(NC(=O)[C@H](CCC2CCCCC2)NC(=O)c2ccc(CNC(=O)c3cnc4ccccn34)cc2)C1 (some centres unmarked) | cell-free assay | – | competition with immobilised ligand | 0.1 µM | remaining binding | 100%
Cn1cncc1C1=CN(c2ncnc3[nH]cnc23)CCS1 | enzyme activity | inhibitor | radiometric | 50 nM | inhibition | 13.5%
C#Cc1cccc(Nc2ncnc3cc(OCCOC)c(OCCOC)cc23)c1 | cell-free assay | – | – | 0.5 µM | remaining signal | 99.4%
CC1(C)NC(=O)c2[nH]c3c(Cl)c(Cl)ccc3c2C1C#N (centres unmarked) | thermal stability | – | DSF | 10 µM | ΔTm | 1.6 °C
CC1CCCN1c1nccc(-c2cnn3ncccc23)n1 (centres unmarked) | binding | – | – | 1 µM | remaining binding | 100%
Cc1cc(C)c(-n2ccn3nc(-c4cccnc4)cc23)cc1NC(=O)c1cc(C#N)cc(S(F)(F)(F)(F)F)c1 | cell-free assay | – | competition with immobilised ligand | 0.1 µM | remaining binding | 79.1%
Nc1ncnc2occ(-c3ccc(NC(=O)Nc4cc(C(F)(F)F)ccc4F)cc3)c12 | cell-free assay | inhibitor | – | 20 µM | remaining signal | 77%
O=C(Nc1cnc(Oc2ccc(F)cc2)nc1)N1CCc2ncccc2[C@@H]1c1ccc(F)cc1 | cell-free assay | – | competition with immobilised ligand | 1 µM | remaining binding | 82%
Cc1cnc(NC2CCOCC2)nc1-n1cnc(C(=O)NC(CN)c2cc(F)cc(Cl)c2)c1 (centres unmarked) | enzyme activity | inhibitor | radiometric | 1 µM | remaining activity | 71%
Cc1noc([C@H]2C[C@@H](c3ccc(C(F)(F)F)cc3)CN(C(=O)N3CCS(=O)(=O)C3)C2)n1 | cell-free assay | – | competition with immobilised ligand | 1 µM | remaining binding | 89%
CCN1CCC2(CC1)NC(=O)c1c(c3ccc(Cl)c(Cl)c3n1C)C2C#N (racemic) | thermal stability | – | DSF | 10 µM | ΔTm | -0.2 °C
C[C@H](c1cccc(C#N)c1)n1cc(Cl)cc(C(N)=O)c1=N | cell-free assay | – | competition with immobilised ligand | 1 µM | remaining binding | 100%
COc1cc2ncnc(Nc3ccc(F)c(Cl)c3)c2cc1OCCCN1CCOCC1 | cell-free assay | – | – | 0.5 µM | remaining signal | 97.4%
